The array DNA melting data of Ke et al. (doi:10.1101/2024.01.08.574731)

Tests used:
[1] = folding enthalpy; higher = less favourable; fluorescence melt of hairpins on a sequencing array, two-state fit; conditions: sodium 0.088 M
Outline: (§1)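 To match UV melts, fitted temperatures were raised by 9.35 °C. These fits were bootstrapped two-state models that gave melting temperature and folding enthalpy, combined by inverse variance over four replicates. The input was normalised Cy3 fluorescence of library hairpins with annealed Cy3 and quencher oligos on a sequenced MiSeq flow cell, imaged in 50 mM Na-HEPES pH 8.0, 25 mM NaCl in 2.5 °C steps up to 60 °C.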

[2] = melting temperature; fluorescence melt of hairpins on a sequencing array, two-state fit, raised by 9.35 °C to match UV melts; conditions: sodium 0.088 M
Outline: as §1

| Sequence | folding enthalpy [1] [kcal/mol] | Tm [2] [°C] |
| --- | --- | --- |
| GTTGCCGGAAACGGCAGC (.(((((....))))).) | -14.4 | 57.5 |
| GTAGTAGGAAACTACTGC (.(((((....))))).) | -27.5 | 45.7 |
| GGACCCGAAAGGGCTCC ((((((....))).))) | -23.1 | 58.6 |
| GCCAACCGAAAGGTGGGC (((.(((....))).))) | -40.6 | 68.4 |
| GGCAATGAAAATTGCC ((((((....)))))) | -37.5 | 61.4 |
| GCAACTCGAAAGAGATGC (((.(((....))).))) | -40.1 | 53.8 |
| GCTGTGCGAAAGCATCGC ((..(((....)))..)) | -17.9 | 44.6 |
| GTCGCACCGAAAGGTGAC (((..(((....)))))) | -8.3 | 35 |
| GCTTACGGAAACATAAGC (((((.(....).))))) | -21.6 | 35.1 |
| GCTTGGCGAAAGCCCGGC ((..(((....)))..)) | -14.4 | 45.4 |
| GCGACCGAAAGGTACGC ((((((....))).))) | -23.8 | 58.1 |
| GGGATCTCGAAAGAGCCC (((..(((....)))))) | -27.9 | 51.2 |
| GAACCAGGAAACTGGTCC (.(((((....))))).) | -12.6 | 39.5 |
| GCAATGCGAAAGCTCTGC (((..((....))..))) | -16.1 | 37.2 |
| GGCACCGGAAACGGTACC ((.((((....)))).)) | -22.5 | 50.7 |
| GGTGGGAAACCACC (((((....))))) | -24.4 | 62.4 |
| TTGGTGAAAACCAA (((((....))))) | -15.8 | 44.8 |
| GGTCGCGAAAGCGGTACC ((((((....)))..))) | -14.5 | 46.5 |
| GATCGAACGGTCGATC ((((((....)))))) | -51.2 | 51.1 |
| GCAACTCCGAAAGGATGC (((..(((....)))))) | -19.8 | 38.1 |
| GATCAACAGTTGATC ((((((...)))))) | -40.3 | 41.7 |
| GTGCACGAAAGTGCCAC ((((((....))).))) | -8.14 | 54.5 |
| GCGGCTGCCCGC ((((....)))) | -19.4 | 55 |

| Sequence | folding enthalpy [1] [kcal/mol] | Tm [2] [°C] |
| --- | --- | --- |
| GTCTGTCGAAAGACCGAC (((.(((....))).))) | -27.8 | 47.7 |
| GCGATCAGTCGC ((((....)))) | -23.2 | 49.3 |
| GATCGCTAAGGCGATC ((((((....)))))) | -39.2 | 67.8 |
| TGTCAGAAATGACA (((((....))))) | -17.6 | 40.2 |
| GCTGTACGAAAGTAAGC (((.(((....)))))) | -27.1 | 49.2 |
| GGTGTTCGAAAGAAGACC (((.(((....))).))) | -40.4 | 50.5 |
| GCGATTGGAAACAATCAC (.(((((....))))).) | -19.7 | 40 |
| GATCCGAAAGCGGATC ((((((....)))))) | -34 | 53.1 |
| GATCGGCGCTCCGATC ((((((....)))))) | -37.8 | 56.9 |
| GATAGCGAAAGCTTCATC ((((((....)))..))) | -12 | 28.3 |
| GCTCTGCGAAAGCAACGC ((..(((....)))..)) | -9.7 | 31.8 |
| GTTGCGCGAAAGCGTAAC (((.(((....))).))) | -29.8 | 58.1 |
| GCTCGCGAAAGCGTGAGC ((((((....)))..))) | -18 | 53.4 |
| GAGCTGCGAAAGCATCTC (((.(((....))).))) | -29.4 | 46.8 |
| GGACGTGGAAACATGTCC ((((.((....)).)))) | -38.5 | 53.7 |
| GAGAGGGGAAACCCCCTC (((.(((....))).))) | -14.9 | 47.9 |
| GCTCAAGGAAACTTGAGC (((((((....))))))) | -46.3 | 64.4 |
| GATGCCGGAAACGGTATC (((.(((....))).))) | -42.9 | 53.9 |
| GTGCTGGGAAACCAGCGC (.(((((....))))).) | -29.5 | 61.6 |
| GTCGACGGAAACGTTGAC (((.(((....))).))) | -45.5 | 56.3 |
| GATCCTCCTGAGGATC ((((((....)))))) | -41.2 | 57.2 |
| GTCCCCTCGAAAGAGGAC (((..(((....)))))) | -8.53 | 33.6 |
| GTGGGATCGAAAGATCAC (((..(((....)))))) | -44.4 | 54.4 |

| Sequence | folding enthalpy [1] [kcal/mol] | Tm [2] [°C] |
| --- | --- | --- |
| GCTGCGGGAAACCGTAGC (((.(((....))).))) | -49.1 | 58.5 |
| GATCAGTGACCTGATC ((((((....)))))) | -30.1 | 48.7 |
| GAGTCAGGAAACCGACTC (((((.(....).))))) | -36.8 | 46.6 |
| GGGTAATCGAAAGATCCC (((..(((....)))))) | -25 | 35.9 |
| GATATGGGAAACCATATC (((((((....))))))) | -37.5 | 53.3 |
| GGTGACGGAAACGTTACC (((.(((....))).))) | -38.5 | 53 |
| GACAATGGAAACGTTGTC (((((.(....).))))) | -34.7 | 46.5 |
| GGGCGGCGAAAGCCCCC (((.(((....)))))) | -17.3 | 65.6 |
| GACCTCGGAAACAAGGTC (((((.(....).))))) | -32.1 | 40.9 |
| GATCACCCTCGTGATC ((((((....)))))) | -43.6 | 55.8 |
| GCGCCAGGAAACCGACGC (((.(.(....).).))) | -29.5 | 39.4 |
| GACACCGCGAAAGCGGTC (((..(((....)))))) | -6.65 | 35.4 |
| GCGCCGCGAAAGCCGAGC ((.(.((....)).).)) | -18.9 | 50.5 |
| GAGTCGCGAAAGCGCTC (((.(((....)))))) | -15.4 | 54.6 |
| GCCTTCGAAAGAATTGGC ((((((....)))..))) | -22.9 | 37 |
| GACTGGGGAAACCTAGTC ((((.((....)).)))) | -32.8 | 47.8 |
| GCATACGAAAGTACCTGC ((((((....)))..))) | -13.2 | 26.6 |
| GACACAGGAAACTATGTC ((((.((....)).)))) | -24.5 | 29.9 |
| GAGTGCGGAAACGTACTC ((((.((....)).)))) | -43.3 | 53.9 |
| GCGACGCTTCGC ((((....)))) | -14.7 | 55.7 |
| GAACGCGGAAACGCATTC (((.(((....))).))) | -19.9 | 40.1 |
| GGTCGCACGAAAGTGACC (((..(((....)))))) | -18.1 | 49.6 |
| GATCAAGGAGTTGATC ((((((....)))))) | -29.5 | 45.3 |
